Test results taken from paper PMC2413043 (The Journal of Experimental Medicine, 2008).

Legend:
p38 [1] = assay: Phosphorylation of p38 by immunoblot in RAW cells; assay type: cell-based, mouse; conditions: RAW cells pretreated 30 ng/ml TSA 1 h, 100 ng/ml LPS 30 min
Method in brief: (§1)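 RAW 264.7 cells (DME, 10% FBS) pretreated with TSA 30 ng/ml for 1 h, then LPS 100 ng/ml for 30 min. Whole-cell lysates were immunoblotted with antibodies to phosphorylated and total forms of the MAPK in question.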

MKP-1 = MKP-1 acetylation, [3H]sodium acetate labelled RAW cells; assay type: cell-based, mouse; conditions: [3H]sodium acetate 1 h, TSA 0.5 h, 100 ng/ml LPS 0–3 h
Method in brief: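 RAW 264.7 cells metabolically labelled with [3H]sodium acetate for 1 h, plus TSA for 0.5 h, then LPS 100 ng/ml for 0–3 h. Lysates were immunoprecipitated with anti-MKP-1 and resolved by SDS-PAGE. Acetylation was detected by autoradiography; MKP-1 was immunoblotted as loading control.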

p38 [2] = assay: Phospho-p38 in MEFs from MKP-1 heterozygous or KO mice; assay type: cell-based, mouse; conditions: LPS and TSA 30 min
Method in brief: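 Embryonic fibroblasts from MKP-1+/− or MKP-1−/− mice, grown in DME with 10% FBS, were treated with LPS and TSA for 30 min. Lysates were immunoblotted for phospho-p38 and total p38.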

TNF-α = assay: Serum TNF-α by ELISA in LPS-treated mice; assay type: in vivo, mouse; conditions: TSA daily from day −2, LPS day 0, serum 2 h after LPS, n = 2 ± SD
MKK3/6 = assay: Phosphorylation of MKK3/6 by immunoblot in RAW cells; assay type: cell-based, mouse; conditions: TSA 30 ng/ml 1 h and/or LPS 100 ng/ml 30 min
Method in brief: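 RAW 264.7 cells grown in DME with 10% FBS were pretreated with TSA 30 ng/ml for 1 h, then given LPS 100 ng/ml for 30 min. Lysates were immunoblotted with phospho-specific antibodies to MAPK cascade members (phospho-MKK3/6, phospho-Elk-1).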

COX-2 and CXCL2 [3] = assay: Liver COX-2 and CXCL2 expression by RT-PCR; assay type: in vivo, mouse; conditions: 4 h after LPS, n = 2
Method in brief: (§2)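 Mice were dosed with TSA each day from day −2 and challenged with LPS on day 0. Liver RNA was harvested 4 h after LPS. RT-PCR was run for TNF-α and IL-1β, or for COX-2 and CXCL2, with two mice per group.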

JNK1/2 = assay: Phosphorylation of JNK1/2 by immunoblot in RAW cells; assay type: cell-based, mouse; conditions: RAW cells pretreated 30 ng/ml TSA 1 h, 100 ng/ml LPS 30 min
Method in brief: as §1

TNF-α and IL-1β = assay: Liver TNF-α and IL-1β mRNA by RT-PCR; assay type: in vivo, mouse; conditions: liver 4 h after LPS, two representative mice
Method in brief: as §2

TNF-α, IL-6, and IL-1β = assay: Inflammatory cytokine RNA levels by Northern blotting in RAW cells; assay type: cell-based, mouse; conditions: RAW cells treated with LPS and TSA 4 h
Method in brief: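 RAW 264.7 cells (DME, 10% FBS) treated with LPS and TSA for 4 h. Total RNA was isolated with TRIZOL and analysed by Northern blotting with probes for TNF-α, IL-1β and IL-6, with GAPDH as loading control.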

IL-1β [4] = assay: Serum IL-1β by ELISA in LPS-treated mice; assay type: in vivo, mouse; conditions: TSA daily from day −2, LPS day 0, serum 2 h after LPS, n = 2 ± SD
phospho-p38 = assay type: cell-based; conditions: MKP-1 immunoprecipitated from RAW cells treated with LPS and TSA 4 h
Method in brief: (§3)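 RAW 264.7 cells grown in DME with 10% FBS were treated with LPS plus TSA, or with control, for 4 h. Endogenous MKP-1 was immunoprecipitated from the lysates and incubated with recombinant phospho-p38 or phospho-ERK1. Remaining phosphorylation was detected by immunoblotting with phospho-p38 or phospho-ERK antibodies. The amount of phospho-substrate added was shown as an input lane.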

ERK1/2 = assay: Phosphorylation of ERK1/2 by immunoblot in RAW cells; assay type: cell-based, mouse; conditions: RAW cells pretreated 30 ng/ml TSA 1 h, 100 ng/ml LPS 30 min
Method in brief: as §1

NOS2 = NOS2 protein levels by immunoblot in RAW cells; assay type: cell-based, mouse; conditions: RAW cells
Method in brief: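 RAW 264.7 cells were handled in two ways. For agonist response, cells were exposed to the TLR agonists PGN, poly(I:C), LPS or E. coli for 16 h, with or without TSA. For TSA dose-response, cells were pretreated with increasing TSA for 1 h, then given LPS 100 ng/ml for 6 h, with ERα as the blot control. In both, lysates were immunoblotted for NOS2.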

COX-2 and CXCL2 [5] = assay: COX-2 and CXCL2 expression by RT-PCR in RAW cells; assay type: cell-based, mouse; conditions: LPS and TSA, Fig. 1 H and Fig. S1
Method in brief: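 RAW 264.7 cells grown in DME with 10% FBS and penicillin/streptomycin. Cells exposed to LPS, TSA or both for 4 h, then assessed for COX-2 and CXCL2 expression by RT-PCR.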

phospho-ERK1 = assay type: cell-based; conditions: MKP-1 immunoprecipitated from RAW cells treated with LPS and TSA 4 h
Method in brief: as §3

IL-1β [6] = assay: IL-1β in media of primary macrophages by ELISA; assay type: cell-based, mouse; conditions: TSA and LPS, 4 h, n = 2 ± SD
Method in brief: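 Primary peritoneal macrophages collected by PBS lavage from resting WT or MKP-1−/− mice, not thioglycolate-elicited; the mice were on a C57BL/6J background. Cells stimulated with TSA, LPS or both. After 4 h, TNF-α and IL-1β in the media were measured by ELISA; n = 2, mean ± SD.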

MKP-1 and p38 = assay: MKP-1/p38 association by co-immunoprecipitation in RAW cells; assay type: cell-based, mouse; conditions: co-IP
Method in brief: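 RAW 264.7 cells were treated with LPS and/or TSA for 1 h. Lysates were immunoprecipitated with anti-p38 or anti-MKP-1, and precipitates were immunoblotted reciprocally for MKP-1 or p38. The experiment was repeated twice.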

WT mice = assay: LPS-induced mortality in WT mice; assay type: in vivo, mouse; conditions: Fig. S4 B
MKP-1-ERα and ERK1 = assay: MKP-1-ERα/ERK1 interaction by co-immunoprecipitation in HeLa cells; assay type: cell-based; conditions: His6-ERK1, LPS and TSA 1 h
Method in brief: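 HeLa cells in DME with 10% FBS were co-transfected by Lipofectamine 2000 with MKP-1(WT)-ERα or MKP-1(K57R)-ERα plus His6-ERK1. Fusion expression was induced with 200 nM 4-hydroxytamoxifen, then cells were treated with LPS and TSA for 1 h. Lysates were immunoprecipitated and immunoblotted with anti-ERα (MKP-1 tag) and anti-His6 (ERK1 tag).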

Compound: CC(/C=C/C(=O)NO)=C\[C@@H](C)C(=O)c1ccc(N(C)C)cc1 [TSA, trichostatin A]
- LPS-induced phosphorylation of p38 (p38 [1]): decreases phosphorylation of p38
- MKP-1 acetylation (MKP-1): increases MKP-1 acetylation
- phospho-p38 levels, heterozygous vs MKP-1 KO MEFs (p38 [2]): decreases phospho-p38 levels in heterozygous cells, but not in MKP-1 KO cells
- decrease of serum TNF-α, MKP-1−/− mice (TNF-α): 22%
- phosphorylation of MKK3/6 (MKK3/6): does not affect phosphorylation of the upstream MAPKK MKK3/6
- COX-2 expression in liver (COX-2 and CXCL2 [3]): slightly increases
- CXCL2 expression in liver (COX-2 and CXCL2 [3]): slightly increases
- LPS-induced phosphorylation of JNK1/2 (JNK1/2): not JNK1/2
- LPS-induced IL-1β mRNA in liver (TNF-α and IL-1β): decreases
- LPS-induced TNF-α mRNA in liver (TNF-α and IL-1β): decreases
- expression of IL-1β (TNF-α, IL-6, and IL-1β): inhibits
- expression of IL-6 (TNF-α, IL-6, and IL-1β): inhibits
- expression of TNF-α (TNF-α, IL-6, and IL-1β): inhibits
- decrease of serum IL-1β, MKP-1−/− mice (IL-1β [4]): 21%
- removal of phosphate from recombinant phospho-p38 by MKP-1 (phospho-p38): enhances the ability of MKP-1 to remove phosphate groups from recombinant phospho-p38
- LPS-induced phosphorylation of ERK1/2 (ERK1/2): decreases
- NOS2 expression activated by TLR agonists (LPS, E. coli, PGN, dsRNA) (NOS2; TLR agonist 16 h, effect of TSA): inhibits expression of NOS2 activated by each of these four TLR activators
- NOS2 steady-state protein levels (NOS2; TSA pretreatment 1 h, LPS 6 h): decreases NOS2 steady-state protein levels
- COX-2 expression (COX-2 and CXCL2 [5]): slightly increases
- CXCL2 expression (COX-2 and CXCL2 [5]): slightly increases
- removal of phosphate from recombinant phospho-ERK1 by MKP-1 (phospho-ERK1): removes more phosphate from recombinant phospho-ERK1 than MKP-1 from control cells
- decrease of IL-1β, MKP-1 KO macrophages (IL-1β [6]): 34%
- decrease of IL-1β, WT macrophages (IL-1β [6]): 85%
- association between p38 and MKP-1 (MKP-1 and p38; LPS and TSA 1 h): increases the association between p38 and MKP-1 in cells
- interaction between MKP-1 and p38, TSA alone (MKP-1 and p38; TSA without LPS): increases the interaction between MKP-1 and p38, even in the absence of LPS
- mortality after LPS, dose response to TSA (WT mice): decreases mortality after LPS in a dose-responsive manner
- interaction of ERK1 and MKP-1 (WT vs mutant K57R) (MKP-1-ERα and ERK1): increases the interaction of ERK1 and WT, but not mutant, MKP-1 in cells
